Series [1] is described as follows: Cytotoxicity against MDCK cells assessed as minimum concentration required to cause microscopically detectable alteration after 2 days. The format is cell-based, Canis lupus familiaris. Conditions: dog, read-out: Activity.
For series [2], the system named is Influenza B virus. In words: Antiviral activity against influenza B virus infected in MDCK cells assessed as cell viability after 2 days by MTS assay. The format is functional, organism-based.
Series [3] has as its system Influenza B virus. Kind of series: Antiviral activity against influenza B virus infected in MDCK cells assessed as protection against virus-induced cytopathogenicity after 2 days. Type of series: functional, organism-based. The essentials: (§1)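 Infected MDCK cells were treated. […] N.A. means not active at the highest concentration tested or at a subtoxic concentration.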

Series [4] can be described thus: (§2) Cytotoxicity against MDCK cells by MTS assay. Conditions: dog, MDCK cells. Type of series: cell-based, Canis lupus familiaris. In outline:
(§3)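 In Madin Darby canine kidney cells, the 50% cytotoxic concentration was derived from cell viability measured by the colorimetric formazan-based MTS assay.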

The test system of series [5] is Mammalian orthoreovirus 1. Kind of series: Antiviral activity against Reovirus-1 infected in african green monkey Vero cells assessed as inhibition of viral replication. Type of series: functional, organism-based.
The nature of series [6]: Selectivity index, ratio of minimum concentration required to cause microscopically detectable alteration in human HEL cells to EC50 for Herpes simplex virus-2 G. The format is toxicity, cell-based. The settings on record: read-out: Selectivity Index. The essentials: (§4)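 Cytotoxicity was taken as the concentration causing a microscopically detectable change in normal cell morphology (Vero or HEL). […] The selectivity index is the first divided by the second.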

Series [7] can be described thus: Cytotoxicity against african green monkey Vero cells assessed as minimum concentration required to cause microscopically detectable alteration after 2 days. The settings on record: chlorocebus sabaeus, read-out: Activity. Type of series: cell-based.
The test system of series [8] is Human alphaherpesvirus 1. In words: Antiviral activity against Herpes simplex virus-1 KOS infected in human HEL cells assessed as protection against virus-induced cytopathogenicity after 2 days. The settings on record: Human alphaherpesvirus 1, KOS, 48 h. Type of series: functional, organism-based.
The nature of series [9]: Cytotoxicity against human HEL cells assessed as minimum concentration required to cause microscopically detectable alteration after 2 days. The settings on record: read-out: Activity. The format is cell-based.
The subject of series [10] is Influenza A virus. Kind of series: Antiviral activity against influenza A virus H1N1 infected in MDCK cells assessed as protection against virus-induced cytopathogenicity at 100 ug/ml after 2 days. Type of series: functional, organism-based. In outline: as §1
Series [11] has as its system Coxsackievirus B4. In words: Antiviral activity against Coxsackie virus B4 infected in african green monkey Vero cells assessed as inhibition of viral replication. The format is functional, organism-based.
For series [12], the system named is Vesicular stomatitis virus. Kind of series: Antiviral activity against Vesicular stomatitis virus infected in human HeLa cells assessed as protection against virus-induced cytopathogenicity after 2 days. The format is functional, organism-based. The settings on record: 48 h.
A further series concerns Human alphaherpesvirus 2. In words: Antiviral activity against Herpes simplex virus-2 G infected in human HEL cells assessed as protection against virus-induced cytopathogenicity after 2 days. Type of series: functional, organism-based. The settings on record: Human alphaherpesvirus 2, strain G, 48 h.
Series [13] is described as follows: Selectivity index, ratio of minimum concentration required to cause microscopically detectable alteration in green monkey Vero cells to EC50 for sCoxsackie virus B4. The format is toxicity, cell-based. Conditions: read-out: Selectivity Index. In outline:
as §4

The nature of series [14]: Cytotoxicity against cat CRFK cells by MTS assay. The settings on record: crfk. Type of series: cell-based, Felis catus. The essentials: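 In uninfected CRFK cells, the 50% cytotoxic concentration was derived from cell viability measured by the colorimetric formazan-based MTS assay.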
The test system of series [15] is Punta Toro virus. In words: Antiviral activity against Punta Toro virus infected in african green monkey Vero cells assessed as inhibition of viral replication. The format is functional, organism-based.
Series [16] concerns Human alphaherpesvirus 1. In words: Antiviral activity against acyclovir-resistant TK deficient Herpes simplex virus-1 KOS infected in human HEL cells assessed as protection against virus-induced cytopathogenicity after 2 days. The format is functional, organism-based. Conditions: Human alphaherpesvirus 1, KOS, 48 h.
The test system of series [17] is Sindbis virus. Kind of series: Antiviral activity against Sindbis virus infected in african green monkey Vero cells assessed as protection against virus-induced cytopathogenicity after 2 days. The format is functional, organism-based. The settings on record: 48 h.
Series [18] concerns Influenza B virus. In words: Antiviral activity against influenza B virus infected in MDCK cells assessed as protection against virus-induced cytopathogenicity at 100 ug/ml after 2 days. The format is functional, organism-based. The essentials:
as §1

For series [19], the system named is Influenza A virus. In words: Antiviral activity against Influenza A virus H3N2 infected in MDCK cells assessed as protection against virus-induced cytopathogenicity at 100 ug/ml after 2 days. Type of series: functional, organism-based. In outline: as §1
Series [20] in a line: Selectivity index, ratio of minimum concentration required to cause microscopically detectable alteration in human HEL cells to EC50 for acyclovir-resistant TK deficient Herpes simplex virus-1 KOS. The format is toxicity, cell-based. The settings on record: read-out: Selectivity Index. The essentials:
as §4

Series [21] in a line: Selectivity index, ratio of minimum concentration required to cause microscopically detectable alteration in human HEL cells to EC50 for Herpes simplex virus-1 KOS. The format is toxicity, cell-based. Conditions: read-out: Selectivity Index. In outline: as §4
Series [22] relates to Mammalian orthoreovirus 1. In words: Antiviral activity against Reovirus-1 infected in african green monkey Vero cells assessed as protection against virus-induced cytopathogenicity after 2 days. The format is functional, organism-based. Conditions: Mammalian orthoreovirus 1, Vero, 48 h.
Series [23] is described as follows: Selectivity index, ratio of minimum concentration required to cause microscopically detectable alteration in green monkey Vero cells to EC50 for Reovirus-1. Type of series: toxicity, cell-based. Conditions: read-out: Selectivity Index. In outline:
as §4

For series [24], the system named is Coxsackievirus B4. In words: Antiviral activity against Coxsackie virus B4 infected in african green monkey Vero cells assessed as protection against virus-induced cytopathogenicity after 2 days. The format is functional, organism-based. Conditions: Enterovirus B, 48 h.
For a further series, the system named is MDCK. The series is described as §2. Type of series: cell-based, Canis lupus familiaris. The settings on record: dog, mdck. In outline: as §3
Series [25] concerns Influenza B virus. In words: Antiviral activity against influenza B virus infected in MDCK cells assessed as cell viability at 100 ug/ml after 2 days by MTS assay. Type of series: functional, organism-based.
In series [26] the test system is Punta Toro virus. Kind of series: Antiviral activity against Punta Toro virus infected in african green monkey Vero cells assessed as protection against virus-induced cytopathogenicity after 2 days. Type of series: functional, organism-based. The settings on record: 48 h.
The subject of a further series is Human respirovirus 3. In words: Antiviral activity against Para influenza-3 virus infected in african green monkey Vero cells assessed as protection against virus-induced cytopathogenicity after 2 days. The format is functional, organism-based. The settings on record: Human respirovirus 3, Vero, 48 h.
For series [27], the system named is Respiratory syncytial virus. In words: Antiviral activity against Respiratory syncytial virus infected in human HeLa cells assessed as protection against virus-induced cytopathogenicity after 2 days. The format is functional, organism-based. The settings on record: 48 h.
Series [28] can be described thus: Selectivity index, ratio of minimum concentration required to cause microscopically detectable alteration in human HEL cells to EC50 for acyclovir-resistant TK deficient Vaccina virus. Type of series: toxicity, cell-based. Conditions: read-out: Selectivity Index. The essentials:
as §4

The next series deals with Felid alphaherpesvirus 1. Kind of series: Antiviral activity against Feline herpes virus infected in cat CRFK cells assessed as protection against virus-induced cytopathogenicity after 2 days by MTS assay. Type of series: functional, organism-based. The settings on record: Felid alphaherpesvirus 1, CRFK, 48 h.
In series [29] the test system is Sindbis virus. Kind of series: Antiviral activity against Sindbis virus infected in african green monkey Vero cells assessed as inhibition of viral replication. Type of series: functional, organism-based.
A short description of series [30]: Cytotoxicity against human HeLa cells assessed as minimum concentration required to cause microscopically detectable alteration after 2 days. Type of series: cell-based. Conditions: read-out: Activity.
Series [31] relates to Feline infectious peritonitis virus. In words: Antiviral activity against Feline coronavirus FIPV infected in cat CRFK cells assessed as protection against virus-induced cytopathogenicity after 2 days by MTS assay. Type of series: functional, cell-based. The settings on record: Alphacoronavirus 1, CRFK, 48 h.
In series [32] the test system is Influenza A virus. Kind of series: Antiviral activity against influenza A virus H1N1 infected in MDCK cells assessed as cell viability at 100 ug/ml after 2 days by MTS assay. The format is functional, organism-based.
Series [33] concerns Coxsackievirus B4. Kind of series: Antiviral activity against Coxsackie virus B4 infected in human HeLa cells assessed as protection against virus-induced cytopathogenicity after 2 days. Type of series: functional, organism-based. The settings on record: Enterovirus B, 48 h.
In series [34] the test system is Influenza A virus. In words: Antiviral activity against Influenza A virus H3N2 infected in MDCK cells assessed as cell viability at 100 ug/ml after 2 days by MTS assay. Type of series: functional, organism-based.
The nature of series [35]: Selectivity index, ratio of minimum concentration required to cause microscopically detectable alteration in green monkey Vero cells to EC50 for Punta Toro virus. The format is toxicity, cell-based. Conditions: read-out: Selectivity Index. In outline:
as §4

The nature of series [36]: Selectivity index, ratio of minimum concentration required to cause microscopically detectable alteration in green monkey Vero cells to EC50 for Sindbis virus. The format is toxicity, cell-based. Conditions: read-out: Selectivity Index. The essentials:
as §4

The test system of series [37] is Vesicular stomatitis virus. In words: Antiviral activity against Vesicular stomatitis virus infected in human HEL cells assessed as protection against virus-induced cytopathogenicity after 2 days. The settings on record: 48 h. Type of series: functional, organism-based.

Converted amounts (≈) assume the structure as drawn. The source made the active and inactive calls. No cut-off for these calls is given here. Some results are limits rather than exact numbers.

Turning to `NC12CC3CC(CC(C3)C1)C2` [AMANTADINE], in series [1], the MCC at 48 h is more than 1000 µg/mL. Further, the 50% effective concentration (EC50) result with Influenza B virus [2] and with Influenza B virus [3] was “Not Active” in each case. In series [4], this compound came in with a CC50 of more than 1000 µg/mL.
Regarding `O=c1c2ccccc2nc(-c2ccccc2)n1/N=C/c1ccccc1O`, the inhibition entry (in series [5]; in the series with Coxsackievirus B4 [11]; in the series with Punta Toro virus [15]; in the series on Sindbis virus [29]) was “Active” throughout. In addition, the selectivity ratio is 100 in series [6]; 10 in series [13]; 100 in series [20]; 100 in [21]; 10 in series [23]; 125 in series [28]. Also, the selectivity ratio in series [35] came out at 33; in series [36], 20. Besides, the MCC at 48 h was 100 µg/mL in [7], 100 µg/mL in [9], not below 0.8 µg/mL in series [1] and 4 µg/mL in series [30]. For the same compound, the EC50 in the series with Human alphaherpesvirus 1 [8] is 1 µg/mL (≈ 2.93 µM); in the series on Influenza A virus [10], “Not Active”; in series [12], more than 0.8 µg/mL; with Human alphaherpesvirus 2, 1 µg/mL (≈ 2.93 µM); in the series on Human alphaherpesvirus 1 [16], 1 µg/mL (≈ 2.93 µM); in the series on Sindbis virus [17] it was 5 µg/mL (≈ 14.6 µM). Also, the concentration for a half-maximal effect (EC50) result in the series with Influenza B virus [18] was “Not Active”; with Influenza A virus [19], “Not Active”; in series [22], 10 µg/mL (≈ 29.3 µM); in the series with Coxsackievirus B4 [24] it was 10 µg/mL (≈ 29.3 µM); with Influenza B virus [25], “Not Active”; in the series on Punta Toro virus [26] it was 3 µg/mL (≈ 8.79 µM). The concentration for a half-maximal effect (EC50) with Human respirovirus 3 was more than 20 µg/mL; in [27] it was more than 0.8 µg/mL; in the series with Felid alphaherpesvirus 1, more than 4 µg/mL; in series [31], more than 4 µg/mL; in the series with Influenza A virus [32], “Not Active”; in the series with Coxsackievirus B4 [33] it was more than 0.8 µg/mL. Besides, the values for the EC50 entry (in the series on Influenza A virus [34]; in [37]) were “Not Active” and 15 µg/mL (≈ 43.9 µM), respectively. The results for the cytotoxic concentration (CC50) (in series [14]; in the series with MDCK) were 11.2 µg/mL (≈ 32.8 µM) and 2.6 µg/mL (≈ 7.62 µM), respectively.
As for `CC(N)C12CC3CC(CC(C3)C1)C2` (stereo unspecified) [RIMANTADINE], in [1], the MCC at 48 h came to 1000 µg/mL. In addition, the half-maximal effective concentration (EC50) result in the series on Influenza B virus [2] and in the series on Influenza B virus [3] was “Not Active” throughout. In the series on MDCK, this compound showed a CC50 of 472 µg/mL (≈ 2630 µM).
